Measurements gathered from unrelated publications.
Compare with care: the assays were run in different laboratories.
Organism: Plasmodium falciparum
Observed: parasite growth

| Compound | assay | system | setting | IC50 |
| --- | --- | --- | --- | --- |
| CN1CCC(NCc2cccc(-c3ccc(S(=O)(=O)NCc4ccccc4)cc3)c2)CC1 | SYBR Green | – | blood stage | 593 nM |
| COc1cc(NC(C)CCCNC(=O)c2cccc(C(=O)NCCCC(C)Nc3cc(OC)cc4cccnc34)n2)c2ncccc2c1.Cl (centres unmarked) | – | D6 | blood stage | 2.2 µg/mL |
| COC1=CC(c2ccco2)=NC1=Cc1ccc(CCCCCCCCCC(C)O)[nH]1 (centres unmarked) | – | D6 | blood stage | > 2500 nM |
| Cc1cccc(C(=O)O)c1NC(=O)c1ccc(-c2ccccc2)cc1 | resazurin | NF54 | 48 h, gametocyte | 1140 nM |
| Clc1ccc2c(c1)nc(NCc1ccccn1)n2Cc1ccccc1 | – | NF54 | blood stage | > 10000 nM |
| O=C(Nc1ccc2c(c1)B(O)OC2)Nc1ccc(F)c(C(F)(F)F)c1 | – | NF54 | blood stage | 3100 nM |
| CC[C@@H](C)[C@H]1O[C@@H](c2c(O)c(-c3ccccc3)cn(O)c2=O)[C@H](C)C[C@@H]1C | – | D6 | 72 h, blood stage | 0.33 µg/mL |
| Oc1cccc(C(Nc2nccs2)c2ccc3cccnc3c2O)c1 (centres unmarked) | SYBR Green | – | blood stage | 1200 nM |
| C#CCCCCCCCCCCCC(O)CC(O)CO (centres unmarked) | – | W2 | drug-resistant strain, blood stage | 32.5 µg/mL |
| CC1=C(C)C(c2ccc[nH]2)=NC1=Cc1ccc(CCCCCCCCCC(C)O)[nH]1 (centres unmarked) | – | D6 | blood stage | 1080 nM |
| O=C(Nc1c(F)cccc1C(=O)O)c1ccc(-c2ccccc2)cc1 | – | NF54 | 48 h, blood stage | > 10000 nM |
| COc1cccc(N2CCN(C3=Nc4c(F)cccc4[C@H](CC(=O)O)N3c3cc(C(F)(F)F)ccc3OC)CC2)c1 | SYBR Green | – | blood stage | 9950 nM |
| O=C1C(O)=C([C@H]2CC[C@H](c3ccc(Cl)cc3)CC2)C(=O)c2ccccc21 | – | 3D7 | 24 h, blood stage | 6.5 nM |
| CCc1ccc(C2=NC(=Cc3ccc(CCCCCCCCCC(C)O)[nH]3)C(OC)=C2)[nH]1 (centres unmarked) | – | D6 | blood stage | 17 nM |
| CCN(CC)CCCC(C)Nc1ccnc2cc(Cl)ccc12 (centres unmarked) | – | D10 | 72 h | 20 nM |
| Fc1ccc(-c2nc3c(N4CCCN(CC5CC5)CC4)nccc3[nH]2)cc1F | – | NF54 | blood stage | 20 nM |
| C#CCCCCCCCCC=CCC(O)CC(O)CO (centres unmarked) | – | W2 | drug-resistant strain, blood stage | > 47.6 µg/mL |
| CS(=O)(=O)c1ccc2c(c1)nc(C1CCNCC1)n2Cc1ccccc1 | – | NF54 | blood stage | > 10000 nM |
| C[C@@]12CC[C@@H](O)[C@]3(C)C4=CC(=O)OCC4=C[C@@H](OC1=O)C23 (some centres unmarked) | – | D6 | 72 h, blood stage | 0.9 µg/mL |
| Clc1ccc2c(c1)nc(NCCN1CCOCC1)n2Cc1ccccc1 | – | NF54 | blood stage | 8520 nM |
| Cc1cc(NC(=O)Nc2ccc3c(c2)OC(F)(F)O3)cc(C(F)(F)F)n1 | – | NF54 | blood stage | 290 nM |

| Compound | assay | system | setting | IC50 |
| --- | --- | --- | --- | --- |
| CCN(CC)CCCC(C)Nc1ccnc2cc(Cl)ccc12 (centres unmarked) | – | D6 | 72 h, blood stage | 0.016 µg/mL |
| Clc1ccc2c(c1)nc(NCCNCc1ccncc1)n2Cc1ccccc1 | – | NF54 | blood stage | 2280 nM |
| O=C(O)c1ccc(-n2nc(-c3ccccc3O)nc2-c2ccccc2O)cc1 | SYBR Green | – | blood stage | 47700 nM |
| c1ccc(Cn2c(N3CCNCC3)nc3cc(-c4ccncc4)ccc32)cc1 | – | NF54 | blood stage | 1660 nM |
| COc1ccc2[nH]c(-c3ccc(Cc4ccc(OC(F)(F)F)cc4)cc3)c(C)c(=O)c2c1 | – | 3D7 | blood stage | > 350 nM |
| c1ccc(Oc2ccc(-c3cc(C4CCOCC4)[nH]n3)cc2)cc1 | SYBR Green | – | blood stage | 70200 nM |
| CN1CCN(C2CCN(c3nccc4[nH]c(-c5cc(F)cc(F)c5)nc34)CC2)CC1 | – | NF54 | blood stage | < 100 nM |
| COc1cccc2c(-c3ccc4c(c3O)[C@@H](C)N[C@H](C)C4)c(C)cc(OC)c12 | SYBR Green | NF54 | blood stage | 1330 nM |
| CO[C@H]1/C=C/O[C@@]2(C)Oc3c(C)c(O)c4c(O)c(c(/C=N/N5CCN(C)CC5)c(O)c4c3C2=O)NC(=O)/C(C)=C\C=C[C@H](C)[C@H](O)[C@@H](C)[C@@H](O)[C@@H](C)[C@H](OC(C)=O)[C@@H]1C | SYBR Green | – | blood stage | 7810 nM |
| O=C(O)c1ccccc1NC(=O)c1ccccc1-c1ccccc1 | resazurin | NF54 | 48 h, gametocyte | > 10000 nM |
| NC(N)=Nc1ccc(-c2ccc(-c3ccc(N=C(N)N)c(Cl)c3)o2)cc1Cl | SYBR Green | – | blood stage | 249 nM |
| Cc1ccc(-c2ccc3ncc4c(c3c2)n(-c2cccc(C(F)(F)F)c2)c(=O)n4C)cn1 | resazurin | 3D7 | gametocyte | < 100 nM |
| CCOc1ccc(-c2nc(CNCCc3ccc(F)cc3)cs2)cc1 | SYBR Green | – | blood stage | 17100 nM |
| C[C@@H]1CC[C@H]2[C@@H](C)C(=O)O[C@@H]3O[C@@]4(C)CC[C@@H]1[C@]32OO4 | – | D6 | 72 h, blood stage | 0.0047 µg/mL |
| C[C@@H]1CN(c2nc3cc(Cl)ccc3n2Cc2ccccc2)C[C@H](C)N1 | – | NF54 | blood stage | 216 nM |
| O=C(Nc1cc(F)ccc1C(=O)O)c1ccc(-c2ccccc2)cc1 | – | NF54 | 48 h, blood stage | > 10000 nM |
| Clc1ccc2c(nc(N3CCNCC3)n2Cc2ccccc2)c1-c1ccncc1 | – | NF54 | blood stage | 2170 nM |
| CCCCCCCCCCCCCC(O)CC(O)CO (centres unmarked) | – | W2 | drug-resistant strain, blood stage | 40.8 µg/mL |
| COC(=O)c1ccc2c(c1)nc(C1CCNCC1)n2Cc1ccccc1 | – | NF54 | blood stage | 3830 nM |
| O=C(O)c1ccc(F)cc1NC(=O)c1ccccc1-c1ccccc1 | resazurin | NF54 | 48 h, gametocyte | > 10000 nM |
